These results are taken from PubChem BioAssay.

A short description of test [1]: inhibitors of TNFa-induced NFkB p65 translocation, primary screen, imaging, HUVEC, MLSMR starter and 10KST1 sets (AID 438;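 active means inhibition above 20% together with a positive visual image hit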;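 further: compound added about 3h40 before a 20 min TNFalpha stimulation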;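 on inhibition: signal is the nuclear over cytoplasmic p65 intensity ratio per well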). The conditions noted are these: HUVEC TNFa-induced p65 nuclear translocation; cell count: measured here: nuclei count (cytotoxicity indicator), at 2.08 µM; inhibition: at 2 µM, stronger effect = higher value, 0% TNFa-plus-vehicle, 100% no-TNFa wells.
A short description of test [2]: inhibitors of mutant huntingtin aggregation, primary screen, imaging, exon1htt(103Q)mCFP cells, high-content imaging (AID 483;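 active means visual image review flags a hit and inhibition of aggregation exceeds 20%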;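 further: compound exposure lasted 3 days before fixation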;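 on nuclei count: percent of the per-plate median nuclei count of sample wells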). The conditions noted are these: exon1htt(103Q)mCFP cell line, aggregate imaging, at 2 µM; inhibition of aggregation: stronger effect = higher value; nuclei count: measured here: cell count, toxicity.
A short description of test [3]: inhibitors of E-selectin induction by TNFa, primary screen, imaging, HUVEC, immunofluorescence, MLSMR starter and 10KST1 sets (AID 487;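 active means visually confirmed hit in the image check and inhibition above 20%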;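 on inhibition: signal is fraction of cell area covered by stained E-selectin grains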;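 on nuclei count: 100% = median nuclei count of all wells on the same plate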). The conditions noted are these: HUVEC TNFalpha-induced E-selectin immunofluorescence imaging, at 2 µM; inhibition: stronger effect = higher value; nuclei count: measured here: cell number, toxicity.
For test [4], the target named is Voltage-gated potassium channel subunit beta-2 (Rattus norvegicus) (UniProt P62483). As to the kind of experiment: KvBeta enzyme negative modulators, primary screen, biochemical, NADPH fluorescence (AID 622;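 active means fluorescence slope higher than the sample average by over 3 SD, cut at about -0.22 in these data, passing the limit was not always enough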;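 further: slope of raw intensity against log time taken from 70 to 1610 s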). The conditions noted are these: recombinant KvBeta, 4-cyanobenzaldehyde reduction, at 10 µM, stronger effect = higher value.
Test [5] has the same target. The test can be described thus: KvBeta positive modulators, primary screen, biochemical, NADPH fluorescence (AID 623;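 active means NADPH fluorescence slope more negative than the mean of all samples by about 3 SD, 99.7% confidence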;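 further: fluorescence intensity change per second fitted from 20 to 320 s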). The conditions noted are these: Recombinant KvBeta, NADPH fluorescence decrease slope, 10 min; at 10 µM; stronger effect = lower value.
The target of test [6] is Alpha-2C adrenergic receptor (Homo sapiens) (UniProt P18825). The test can be described thus: modulators of alpha2C/GIRK thallium flux, primary screen, cell-based, HEK293 alpha2C/GIRK1/2 (AID 624).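 Further: slope of fluorescence ratio to pre-addition baseline per second over 15 to 24 s.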 The conditions noted are these: thallium flux BTC fluorescence, at 10 µM, actives lie on both sides.
Test [7] in a line: inhibitors of larval lipid processing in zebrafish, primary screen, whole organism, PED6 fluorescence, gall bladder and intestine (AID 686;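 active means a full or partial loss of lipid-probe fluorescence in the fish gall bladder, intestine or both, judged by eye; inactive means no fluorescence loss, or compound toxic to the fish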;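 further: larvae 5 to 7 days old with five fish per well; signal comes from phospholipase A2 cleavage of quenched PED6 carried via bile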). The conditions noted are these: Zebrafish larvae PED6 lipid processing, fluorescence scoring; screened at 20 µM (by protocol). The method in brief: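 System: live zebrafish larvae aged 5-7 days, whole organism; measure: graded gall bladder and intestinal fluorescence inhibition per well; incubation: overnight exposure; reagent: ingested quenched lipid PED6 at 100 nM; signal: By-eye fluorescence microscopy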

The nature of test [8]: inhibitors of Sendai virus-induced IRF3 signaling, primary screen, TLR/RLR signaling modifier project, cell-based, Sendai virus stimulus, luciferase, 10K MLSCN set (AID 602276;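 active means inhibition at or above 50% at 10 µM; inactive means inhibition below 50%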;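 further: firefly luciferase from ISG56 promoter only with Renilla not read in this screen; 0% = Sendai virus plus DMSO and 100% = medium plus DMSO without virus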). The conditions noted are these: HEK293 RL24 IRF3 luciferase reporter, at 10 µM, stronger effect = higher value.
A short description of test [9]: inhibitors of poly I:C-induced TLR3 signaling, primary screen, cell-based, poly I:C stimulus, luciferase, 10K MLSCN set (AID 602277;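 active means inhibition of the reporter signal at or above 50%; inactive means inhibition below 50%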). The conditions noted are these: HEK293-TLR3 RL24 IRF3 luciferase reporter, at 10 µM, stronger effect = higher value.

Active and inactive are the calls of the source.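 How the source made its calls, unless noted: active means fluorescence slope after compound addition differing from the mean of all screened samples at 99.7% confidence, in either direction; inactive means the rest.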

Alpha-2C adrenergic receptor (Homo sapiens), sequence (P18825 whole entry, looked up): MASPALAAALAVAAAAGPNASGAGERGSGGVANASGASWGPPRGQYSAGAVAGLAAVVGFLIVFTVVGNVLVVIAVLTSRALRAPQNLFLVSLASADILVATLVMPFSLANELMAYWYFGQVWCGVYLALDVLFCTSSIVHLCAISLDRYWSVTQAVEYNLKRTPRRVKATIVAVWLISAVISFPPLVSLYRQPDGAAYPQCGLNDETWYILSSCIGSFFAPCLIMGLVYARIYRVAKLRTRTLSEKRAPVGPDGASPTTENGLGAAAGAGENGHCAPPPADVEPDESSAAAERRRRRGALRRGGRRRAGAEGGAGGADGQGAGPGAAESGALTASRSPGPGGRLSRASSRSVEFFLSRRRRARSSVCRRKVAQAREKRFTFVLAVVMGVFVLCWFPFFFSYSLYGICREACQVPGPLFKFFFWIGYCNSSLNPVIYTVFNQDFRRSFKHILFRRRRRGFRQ
Voltage-gated potassium channel subunit beta-2 (Rattus norvegicus), sequence (P62483 whole entry, looked up): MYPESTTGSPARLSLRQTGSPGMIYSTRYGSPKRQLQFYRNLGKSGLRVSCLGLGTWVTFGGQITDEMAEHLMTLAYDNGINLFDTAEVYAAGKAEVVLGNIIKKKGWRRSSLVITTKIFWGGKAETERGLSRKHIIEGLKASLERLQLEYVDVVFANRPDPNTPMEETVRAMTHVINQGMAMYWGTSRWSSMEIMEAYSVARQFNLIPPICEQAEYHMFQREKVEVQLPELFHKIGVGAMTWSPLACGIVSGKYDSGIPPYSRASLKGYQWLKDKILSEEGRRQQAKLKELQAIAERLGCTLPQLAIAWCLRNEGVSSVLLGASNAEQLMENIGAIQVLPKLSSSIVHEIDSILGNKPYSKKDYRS

Turning to `CC1(C)CC(=O)C2=C(C1)Nc1ccccc1N=C2`, in test [1], the cell count came out at 759. Besides, the inhibition in test [1] is -6.9% (inactive); in test [3], 40.8% (inactive); in test [8], -4.26% (inactive); in [9], -38.2% (inactive). Besides, in test [2], the inhibition of aggregation was 11.9% (inactive). The nuclei count in test [2] amounted to 104%; in [3], 94.5%. Besides, in test [4], the fluorescence slope was -0.483 (inactive). For the same molecule, the NADPH fluorescence slope in test [5] was -5.6e-05 (inactive). Moreover, in test [6], the slope was 0.00436 (inactive). In test [7], the result was inactive.

Take `CCCCOC(=O)Nc1nccs1`: the cell count in [1] is 690. The inhibition in test [1] was -2.6% (inactive); in [3], -53.6% (inactive); in test [8], -8.28% (inactive); in [9] it was -28.8% (inactive). Besides, the inhibition of aggregation in test [2] is 4.5% (inactive). The nuclei count in test [2] and in test [3] was 116% each time. In addition, the fluorescence slope in [4] was -0.404 (inactive). In test [5], the NADPH fluorescence slope was -3.3e-05 (inactive). Besides, in test [6], the slope was 0.00518 (inactive). Further, the call in test [7] was inactive.

For `Cc1sc2nc3n(c(=O)c2c1C)NC(=O)CC3`, the cell count in [1] was 744. In addition, the inhibition in test [1] was -7.3% (inactive); in test [3] it was 32.1% (inactive); in test [8] it was 16.2% (inactive); in test [9] it was 12.8% (inactive). In test [2], the inhibition of aggregation is -15% (inactive). The values for the nuclei count in [2] and in test [3] were 66.7% and 85%, respectively. Moreover, in [4], the fluorescence slope was -0.421 (inactive). Moreover, the NADPH fluorescence slope in [5] is -2.9e-05 (inactive). The slope in [6] was 0.0069 (inactive). In addition, in test [7], the molecule was called inactive.

Turning to `Cc1ccc(C)n1-c1ccc(-n2cnnn2)cc1`, the cell count in [1] is 572. Further, the inhibition in test [1] was -1.6% (inactive); in test [3], -24.4% (inactive); in test [8] it was 8.71% (inactive); in test [9], 9.74% (inactive). Also, the inhibition of aggregation in test [2] is -8.3% (inactive). Besides, the nuclei count was determined as 86.5% in [2] and 50.8% in test [3]. Further, the fluorescence slope in test [4] was -0.366 (inactive). In addition, the NADPH fluorescence slope in test [5] was -5.9e-05 (inactive). For the same molecule, in test [6], the slope was 0.00396 (inactive). In addition, in test [7], the molecule was called inactive.

In the case of `CCC(c1nnc(SCC(=O)Nc2ccc(C(=O)Nc3ccccc3OC)cc2)o1)N(C)C` (stereo not drawn), in test [1], the cell count was determined as 464. The inhibition in test [1] was 2.9% (inactive); in [3], -70.6% (inactive); in [8] it was -5.51% (inactive); in test [9] it was 98.3% (active). Moreover, the inhibition of aggregation in [2] is -11.7% (inactive). In addition, the nuclei count in test [2] turned out to be 102%; in test [3], 90.3%. Moreover, the fluorescence slope in test [4] is -0.442 (inactive). For the same molecule, the NADPH fluorescence slope in test [5] is -7.1e-06 (inactive). Further, the slope in test [6] was 0.00416 (inactive). For the same molecule, the outcome in test [7] was inactive.

Consider `CCC(C(=O)NC(C)CCc1ccco1)n1nc(C)n2c(cc3occc32)c1=O` (stereo not drawn), for which the cell count in [1] came out at 488. Further, the inhibition is 6% (inactive) in [1], -121% (inactive) in test [3], 2.28% (inactive) in test [8] and 2.25% (inactive) in [9]. Also, the inhibition of aggregation in test [2] is -13.2% (inactive). Besides, the figures for the nuclei count in test [2] and in test [3] were 84.5% and 98.3%, respectively. Also, in [4], the fluorescence slope is -0.475 (inactive). Also, in test [5], the NADPH fluorescence slope was -2e-05 (inactive). Moreover, in test [6], the slope was 0.00405 (inactive). Besides, the result in [7] was inactive.

Consider `Cc1cc(C(=O)COC(=O)CCc2nc3ccccc3s2)c(C)n1C`, for which, in test [1], the cell count was 170. Moreover, the inhibition is -10.5% (inactive) in test [1], -16% (inactive) in [3], 16.3% (inactive) in test [8] and 7.6% (inactive) in test [9]. Also, the inhibition of aggregation in [2] is 14.2% (inactive). Further, the nuclei count was 108% in [2] and 96% in test [3]. The fluorescence slope in test [4] is -0.454 (inactive). Further, the NADPH fluorescence slope in test [5] was -3.3e-05 (inactive). Further, in test [6], the slope was 0.00538 (inactive). Also, the molecule was classed as inactive in [7].

In the case of `O=C(COc1ccc(F)cc1)Nc1ccc(-n2cnnn2)cc1`, in [1], the cell count turned out to be 568. In addition, the inhibition in [1] was 1.1% (inactive); in [3] it was 52.5% (inactive); in [8], 8.39% (inactive); in test [9] it was 1.26% (inactive). The inhibition of aggregation in test [2] was 34.2% (inactive). In addition, the nuclei count in [2] was found to be 90.5%; in test [3], 62.3%. The fluorescence slope in [4] was -0.409 (inactive). Besides, the NADPH fluorescence slope in test [5] is -0.000109 (inactive). For the same molecule, the slope in test [6] was 0.00564 (inactive). Further, the result in [7] was inactive.

On to `COc1ccc(-n2ncc3c(NCc4cccs4)ncnc32)cc1`, for which, in test [1], the cell count came to 424. The inhibition is 3.9% (inactive) in test [1], -94.5% (inactive) in test [3], -24.5% (inactive) in [8] and -70.4% (inactive) in test [9]. In [2], the inhibition of aggregation was -20.1% (inactive). Besides, the nuclei count in test [2] turned out to be 98.4%; in [3], 106%. Moreover, the fluorescence slope in test [4] is -0.36 (inactive). Besides, in test [5], the NADPH fluorescence slope was -2e-06 (inactive). For the same molecule, the slope in test [6] is 0.00593 (inactive). In addition, the result in test [7] was inactive.

For `O=c1c2cnn(-c3ccccc3)c2ncn1/N=C/c1ccncc1`, in [1], the cell count was 476. The inhibition in test [1] was -7.8% (inactive); in test [3] it was -71.4% (inactive); in test [8] it was 11.6% (inactive); in [9], 11.3% (inactive). Further, in test [2], the inhibition of aggregation is 3.3% (inactive). Further, the nuclei count in test [2] came to 119%; in test [3], 108%. Also, the fluorescence slope in [4] was -0.378 (inactive). Further, in [5], the NADPH fluorescence slope is -5.9e-05 (inactive). Besides, the slope in test [6] is 0.00444 (inactive). In [7], the call was inactive.

Turning to `CCSCc1nnc(SCC(=O)Nc2cccc(SC)c2)n1C`, in [1], the cell count came out at 492. The inhibition in [1] is -5.8% (inactive); in test [3], -43.2% (inactive); in [8], 9.84% (inactive); in test [9], 18.9% (inactive). Also, the inhibition of aggregation in [2] was 0.2% (inactive). Besides, the nuclei count in [2] is 101%; in [3] it was 147%. Moreover, the fluorescence slope in [4] is -0.452 (inactive). Besides, in test [5], the NADPH fluorescence slope was -4.6e-05 (inactive). Moreover, the slope in [6] was 0.00484 (inactive). In test [7], the molecule was classed as inactive.

Regarding `Cc1ccc2cc(C(c3nnnn3C3CCCC3)N3CCN(c4ccc(F)cc4)CC3)c(=O)[nH]c2c1` (stereo not drawn), in test [1], the cell count is 586. In addition, the inhibition is 7.2% (inactive) in test [1], -31.9% (inactive) in test [3], 23.2% (inactive) in [8] and 34.2% (inactive) in [9]. For the same molecule, the inhibition of aggregation in test [2] was -4.3% (inactive). For the same molecule, the nuclei count in test [2] stood at 99.8%; in test [3], 130%. Further, the fluorescence slope in test [4] was -0.372 (inactive). Besides, in test [5], the NADPH fluorescence slope was -4.7e-05 (inactive). The slope in test [6] was 0.00624 (inactive). Also, the outcome in test [7] is “inactive; toxic”.

For the molecule `CC(C)CC(c1nnnn1C(C)(C)C)N1CCN(C2CCCC2)CC1` (stereo not drawn), the cell count in [1] came to 487. In addition, the inhibition in [1] is 7.1% (inactive); in test [3], -5.6% (inactive); in test [8], 5.92% (inactive); in test [9], 13.5% (inactive). Further, the inhibition of aggregation in test [2] is -11.7% (inactive). Also, the nuclei count in [2] came to 98.2%; in [3] it was 109%. For the same molecule, the fluorescence slope in test [4] was -0.33 (inactive). The NADPH fluorescence slope in [5] is -6.5e-05 (inactive). For the same molecule, the slope in test [6] was 0.00477 (inactive). For the same molecule, the result in test [7] was inactive.

Regarding `FC(F)Oc1cccc2cccnc12`, in test [1], the cell count is 538. The inhibition was -5.8% (inactive) in test [1], 67.2% (active) in [3], 10.2% (inactive) in [8] and 9.81% (inactive) in [9]. The inhibition of aggregation in test [2] was -5.4% (inactive). For the same molecule, the nuclei count worked out at 103% in [2] and 82.3% in [3]. Besides, the fluorescence slope in test [4] is -0.345 (inactive). Moreover, the NADPH fluorescence slope in test [5] is -1.3e-05 (inactive). In [6], the slope is 0.00451 (inactive). For the same molecule, in test [7], the outcome was inactive.
